According to PMC6045484 (ACS Omega, 2018):
≈ marks a conversion by molar mass, not a printed value.

Assays:
[1] = tested on: P. falciparum (D6); assay: in vitro antimalarial activity, plasmodial LDH; type: cell-based, Plasmodium falciparum; settings: Plasmodium falciparum, D6, 72 h, read-out: P. falciparum (D6) IC50
[2] = tested on: P. falciparum (W2); assay: in vitro antimalarial activity, plasmodial LDH; type: cell-based, Plasmodium falciparum; settings: Plasmodium falciparum, W2, 72 h, read-out: P. falciparum (W2) IC50, CQ-resistant W2 strain, 72 h
Outline: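 P. falciparum-infected erythrocytes (2% parasitemia, 2% hematocrit) in RPMI 1640 with 10% human serum and 60 μg/mL amikacin. Exposed to test compound dilutions for 72 h at 37 °C under 90% N2/5% O2/5% CO2. LDH measured with Malstat reagent (30 min, room temperature), then NBT/PES for 1 h in the dark, stopped with 5% acetic acid, read at 650 nm. IC50 from dose-response curves.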

[3] = tested on: SK-MEL, KB, BT-549, SK-OV-3, VERO and LLC-PK1 cells; assay: cytotoxicity, neutral red uptake assay; type: cell-based, mammalian; settings: highest test concentration 4760 ng/mL
Outline: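 Cells seeded at 25 000/well and allowed 24 h to reach confluence. Test compound was then added and incubated 48 h. Viable cells were counted by a modified neutral red uptake method. The panel was four human cancer lines and two noncancerous mammalian kidney lines. Doxorubicin served as positive control and DMSO as negative control.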

[4] = tested on: C. albicans ATCC90028; assay: in vitro antifungal activity; type: cell-based, Candida albicans; settings: Candida albicans; for IC50: ATCC90028, read-out: C. albicans IC50; for MFC: ATCC90028, read-out: C. albicans MFC; for MIC: ATCC90028, read-out: C. albicans MIC
Outline: (§1)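 Modified NCCLS broth method in Sabouraud dextrose. Inoculum set by OD630 to 1.5 × 10^3 CFU/mL. Test compound serially diluted in 20% DMSO/saline, duplicate wells, up to 20 μg/mL. Incubated 70–74 h at 35 °C; 530 nm read before and after. IC50 is 50% growth inhibition; MIC is no detectable growth. MFC from clear wells subcultured on agar. Amphotericin B control.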

[5] = tested on: C. neoformans ATCC90113; assay: in vitro antifungal activity; type: cell-based, Cryptococcus neoformans; settings: Cryptococcus neoformans; for IC50: ATCC90113, read-out: C. neoformans IC50; for MFC: ATCC90113, read-out: C. neoformans MFC; for MIC: ATCC90113, read-out: C. neoformans MIC
Outline: as §1

[6] = tested on: A. fumigatus ATCC 90906; assay: in vitro antifungal activity; type: cell-based, Aspergillus fumigatus; settings: Aspergillus fumigatus; for IC50: ATCC90906, read-out: A. fumigatus IC50; for MFC: ATCC90906, read-out: A. fumigatus MFC; for MIC: ATCC90906, read-out: A. fumigatus MIC
Outline: as §1

[7] = tested on: SA (ATCC29213); assay: in vitro antibacterial activity; type: cell-based; settings: Staphylococcus aureus; for IC50: ATCC29213, read-out: IC50 (concentration that affords 50% growth inhibition), SA; for MBC: ATCC29213, read-out: MBC (minimum bactericidal concentration), SA; for MIC: ATCC29213, read-out: MIC, SA
Outline: (§2)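 Test compound serially diluted in 20% DMSO/saline and plated in duplicate, up to 20 μg/mL. Inoculum in cation-adjusted Mueller–Hinton broth, pH 7.3, set by OD630 to 5 × 10^5 CFU/mL. Incubated 16–20 h at 35 °C; 530 nm read before and after. IC50 is 50% growth inhibition; MIC is no detectable growth. MBC from clear wells subcultured on agar. Ciprofloxacin control.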

[8] = tested on: MRSA (ATCC33591); assay: in vitro antibacterial activity; type: cell-based, methicillin-resistant Staphylococcus aureus; settings: Staphylococcus aureus, ATCC33591|MRSA, read-out: MIC, MRSA
Outline: as §2

[9] = tested on: M. intracellulare (ATCC23068); assay: in vitro antibacterial activity, modified alamarBlue procedure; type: cell-based, Mycobacterium intracellulare; settings: Mycobacterium intracellulare; for IC50: ATCC23068, read-out: IC50 (concentration that affords 50% growth inhibition), M. intracellulare; for MBC: ATCC23068, read-out: MBC (minimum bactericidal concentration), M. intracellulare; for MIC: ATCC23068, read-out: MIC, M. intracellulare
Outline: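 Modified alamarBlue microplate method. Test compound serially diluted in 20% DMSO/saline, duplicate wells, up to 20 μg/mL. Inoculum 2.0 × 10^6 CFU/mL in Middlebrook 7H9 with OADC, pH 7.3, containing 5% alamarBlue. Incubated 70–74 h at 37 °C, 10% CO2; fluorescence 544ex/590em read before and after. MIC: no blue-to-pink change. MBC by subculturing blue wells on agar. Ciprofloxacin control.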

Compound	IC50 [1] [µg/mL]	IC50 [2] [µg/mL]	cytotoxicity CTX [3]	IC50 [4] [µg/mL]	MFC [4] [µg/mL]	MIC [4] [µg/mL]	IC50 [5] [µg/mL]	MFC [5] [µg/mL]	MIC [5] [µg/mL]	IC50 [6] [µg/mL]	MFC [6] [µg/mL]	MIC [6] [µg/mL]	IC50 [7] [µg/mL]	MBC [7] [µg/mL]	MIC [7] [µg/mL]	MIC [8] [µg/mL]	IC50 [9] [µg/mL]	MBC [9] [µg/mL]	MIC [9] [µg/mL]
CCCCCOc1c(OC)cc(NC(C)CCCNC(=O)C(N)CCCN)c2nc(C(C)(C)C)ccc12 (centres unmarked) [compound 93, 2,5-Diamino-N-(4-(2-tert-butyl-6-methoxy-5-(pentyloxy)quinolin-8-ylamino)-pentyl)pentanamide]	1 (≈ 1.94 µM)	0.87 (≈ 1.69 µM)	NC (NC, not cytotoxic up to 4760 ng/mL (4.76 μg/mL))	> 20	> 20	> 20	10.1 (≈ 19.6 µM)	> 20	> 20	> 20	> 20	> 20	> 20	> 20	> 20	> 20	8.99 (≈ 17.4 µM)	> 20	> 20
CCCCCCOc1c(OC)cc(NC(C)CCCNC(=O)C(N)CCCN)c2nc(C(C)(C)C)ccc12 (centres unmarked) [compound 100, 2,5-Diamino-N-(4-(2-tert-butyl-5-(hexyloxy)-6-methoxyquinolin-8-ylamino)-pentyl)pentanamide]	0.86 (≈ 1.62 µM)	0.73 (≈ 1.38 µM)	NC (NC, not cytotoxic up to 4760 ng/mL (4.76 μg/mL))	> 20	> 20	> 20	> 20	> 20	> 20	> 20	> 20	> 20	> 20	> 20	> 20	> 20	9.34 (≈ 17.6 µM)	> 20	> 20
CCCCCCOc1c(OC)cc(NC(C)CCCNC(=O)C(N)CCCNC(=N)N)c2nc(C(C)(C)C)ccc12 (centres unmarked) [compound 101, 2-Amino-N-(4-(2-tert-butyl-5-(hexyloxy)-6-methoxyquinolin-8-ylamino)pentyl)-5-guanidinopentanamide]	0.8 (≈ 1.4 µM)	0.33 (≈ 0.577 µM)	NC (NC, not cytotoxic up to 4760 ng/mL (4.76 μg/mL))	> 20	> 20	> 20	14.3 (≈ 25 µM)	> 20	> 20	> 20	> 20	> 20	8.87 (≈ 15.5 µM)	> 20	> 20	> 20	18.4 (≈ 32.2 µM)	> 20	20 (≈ 35 µM)
CCCCCCCOc1c(OC)cc(NC(C)CCCNC(=O)C(N)CCCCN)c2nc(C(C)(C)C)ccc12 (centres unmarked) [compound 109, 2,6-Diamino-N-(4-(2-tert-butyl-5-(heptyloxy)-6-methoxyquinolin-8-ylamino)-pentyl)hexanamide]	0.8 (≈ 1.43 µM)	0.68 (≈ 1.22 µM)	NC (NC, not cytotoxic up to 4760 ng/mL (4.76 μg/mL))	> 20	> 20	> 20	> 20	> 20	> 20	> 20	> 20	> 20	> 20	> 20	> 20	> 20	> 20	> 20	> 20
CCCCCCCOc1c(OC)cc(NC(C)CCCNC(=O)C(N)CCCN)c2nc(C(C)(C)C)ccc12 (centres unmarked) [compound 110, 2,5-Diamino-N-(4-(2-tert-butyl-5-(heptyloxy)-6-methoxyquinolin-8-ylamino)-pentyl)pentanamide]	3.2 (≈ 5.88 µM)	1.6 (≈ 2.94 µM)	NC (NC, not cytotoxic up to 4760 ng/mL (4.76 μg/mL))	> 20	> 20	> 20	> 20	> 20	> 20	> 20	> 20	> 20	> 20	> 20	> 20	> 20	> 20	> 20	> 20
